# CSC inhib: cancer stem cell inhibition | cancer stem cell-like cells viability, luminescence | inhibition, % at 7.5 µM | 300,000 compounds, 1.1% hits | AID 2717; in the data active means inhibition above about 75%; inconclusive means no clear call, values can overlap the other calls; tested in HMLE shEcad cells
# NALP3 yeast inh: NALP3 inhibition in yeast; Yeast reconstituted NLRP3/ASC/caspase-1, beta-gal luminescence, 24 h; inhibition, % at 10 µM; 330,000 compounds, 0.39% hits;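 active means inhibition of 50% or more; inactive means inhibition below 50%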;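 further: plate controls were induced DMSO wells for no effect and uninduced yeast grown without galactose for full effect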
# Mdm2 MdmX PPI: inhibitors of human Mdm2/MdmX interaction; inhibition, % at 8 µM; O15151+Q00987; 330,000 compounds, 3% hits; AID 485346; SaOS-2 split-luciferase Mdm2/MdmX complementation, luminescence;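 active means inhibition of at least 50% at 8 µM in the primary screen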
# Beta cell apopt: beta cell apoptosis inhibition | INS-1E cytokine-induced death, ATP luminescence, 48 h; percent of positive-control rescue, neutral wells zero | protection from apoptosis, % (no concentration beside the values) | 300,000 compounds, 0.8% hits;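 active means Every replicate reaches about 75%, or at least half do and their mean reaches it too, limit read from the data; inconclusive means At least half of replicates reach the limit but their mean does not; inactive means Under half of replicates reach the limit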;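 further: 0% = cytokine-treated negative control wells and 100% = positive control rescue; higher means more ATP so stronger rescue from cytokine killing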
# Calb FLC: C. albicans growth modulation with fluconazole. C. albicans CaCi-2 (fluconazole-resistant clinical isolate) + fluconazole, Alamar Blue growth, 48 h. growth inhibition, % (test concentration not listed). 300,000 compounds, 0.57% hits. AID 1979;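 active means growth inhibition above about 58% in most replicates, limit read from the data, passing the limit was not always enough; inconclusive means exactly half the replicates above a set limit; inactive means most replicates below a set limit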;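 further: all wells also contain fluconazole at 8 µg/ml as a sub-toxic cotreatment; 0% = median of DMSO wells and 100% = median of geldanamycin control wells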
# T cruzi repl: T. cruzi replication inhibition | T. cruzi beta-gal in NIH3T3, luminescence, 90 h | inhibition, % (concentration not given with the values) | 300,000 compounds, 1.4% hits | AID 1885;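 active means mean inhibition across valid replicates above about 55%, limit read from the data; inconclusive means mean below that limit but half or more replicates reach it; inactive means mean below it, under half of replicates reach it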;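 further: signal also drops with host cell toxicity which is not excluded here; 0% = plate median of DMSO wells and 100% = zero luminescence signal; higher percent means less beta-gal luminescence so fewer parasites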
#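 compound dosing = single 50 nL compound addition per well in DMSO | material = NIH/3T3 host cells with β-galactosidase reporter T. cruzi | input = 5,000 host fibroblasts per well | timing = ≥90 h infection period, 3 h prior cell attachment | read-out basis = percent inhibition of parasite-derived β-gal signal | detection = GalScreen β-gal luminescence, detergent lysis, 60 min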
# Mdm2-MdmX conf: human Mdm2/MdmX binding inhibition, confirmed; shares compounds with Mdm2 MdmX PPI; luminescent assay; inhibition, % at 8 µM; 10,000 compounds, 55% hits; in the data active means inhibition above about 40%
# Full FLuc ctr: counter-screen for Mdm2/MdmX inhibitors: full-length luciferase; shares compounds with Mdm2 MdmX PPI; SaOS-2 full-length luciferase counterscreen, luminescence; inhibition, % at 8 µM; 6,200 compounds, 77% hits;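 active means mean inhibition at 8 µM reaching about 37%, which flags the compound as non-specific, limit read from the data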;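 further: p53-null SaOS-2 cells with luciferase driven by a doxycycline-inducible promoter; compound on cells about two nights before reading with doxycycline added after day one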
# Numbers without * were called inactive; u = inconclusive; x = no result given. Hits are enriched below; roughly 5.3% of the tested compounds scored in any of these assays.
SMILES,CSC inhib,NALP3 yeast inh,Mdm2 MdmX PPI,Beta cell apopt,Calb FLC,T cruzi repl,Mdm2-MdmX conf,Full FLuc ctr
COc1ccc2cc(CN(Cc3cccs3)Cc3nnnn3Cc3ccccc3)c(=O)[nH]c2c1,-7.3,-5.4,11.9,1.9,23.1,30.9,x,x
COc1ccc([C@]2(C(C)C)ON(c3ccccc3C(F)(F)F)C2=O)cc1,-1.9,8.9,82.0*,-1.3,x,x,41.1*,51.4*
Cc1ccc(NC(=O)NC2CCCCC2)c(C)c1,-8.8,3.8,2.8,-1.6,-11.5,-6.0,x,x
O=C(CCC(=O)N1CCN(c2ccc(F)cc2)CC1)c1ccc(F)cc1,6.9,2.5,-2.4,-2.4,3.0,-5.7,x,x
CCc1noc(C)c1C(=O)OCC(=O)NCc1ccc(Cl)cc1,-10.4,13.5,-4.6,-2.5,x,x,x,x
CC(C)CC(=O)Nc1cccc(-c2csc(-c3ccccc3)n2)c1,x,28.0,10.8,28.0,1.8,4.3,x,x
NNC(=O)c1sccc1OCc1cccc(C(F)(F)F)c1,x,-4.3,3.8,4.8,-10.5,30.2,x,x
COc1cc(NC(=O)COc2ccccc2)c(OC)cc1NC(C)=O,-13.3,5.1,5.0,-3.6,27.6,-9.0,x,x
O=[N+]([O-])/C=C/c1c(OCc2ccccc2)ccc2ccccc12,-9.3,8.9,95.4*,115.3*,9.4,54.3,100.1*,49.6*
C#CCN1C=C(C(=O)OCC)C(C)N(Cc2ccccc2I)S1(=O)=O (centres undefined),x,x,54.7*,x,x,x,49.2*,51.4*
CCCCN(CC)CCCNC(=O)c1cc2c(=O)n(CC)c3ccccc3c2s1,9.5,7.9,79.5*,4.3,-7.0,39.3,59.8*,54.9*
COc1ccc(-c2cc(-c3ccc(F)cc3)nc(N3CCN(C)CC3)n2)cc1,16.6,34.1,78.7*,x,-8.6,42.3,13.8,x
COc1ccccc1-c1cc(C(=O)NC2CCN(C)CC2)c2ccc(Cl)c(C)c2n1,108.2*,23.0,98.6*,111.5*,3.1,59.2*,68.5*,37.4*
CCOC(=O)c1c(NC(=O)COC(=O)/C=C/c2ccco2)sc2c1CC(C)(C)NC2(C)C,-2.8,7.6,31.9,-5.0,1.0,5.8,x,x
CCCCC(=O)NC(c1ccc(N(C)C)cc1)c1ccc2cccnc2c1O (centres undefined),108.2*,13.4,74.6*,93.8*,93.9*,56.6*,86.0*,23.7
CC(=O)c1ccc(Oc2ncnc(N)c2[N+](=O)[O-])cc1,6.6,14.4,60.2*,-18.6,-6.0,-16.5,60.3*,45.0*
S=C(NCc1ccco1)Nc1ccc(Oc2ccc(Cl)cc2)cc1,41.7,1.7,15.6,-3.1,-2.4,-13.4,x,x
Cc1c(OCC(=O)NCCN2CCOCC2)ccc2c1oc(=O)c1ccccc12,-11.6,11.4,20.3,1.7,-2.8,16.4,x,x
O=C(N/N=C/c1ccc(O)cc1)c1ccc(COc2cc(Cl)ccc2Cl)o1,67.8,11.2,60.8*,5.7,1.6,-2.5,23.9,x
Oc1ccc(C[C@H]2CNCCN2CCC23CC4CC(CC(C4)C2)C3)cc1,29.6,12.9,58.5*,10.6,-22.4,-4.7,16.9,x
COc1ccc(C(=O)/C=C/c2cn(CC(O)CN3CCN(C)CC3)c3ccccc23)cc1OC (centres undefined),9.3,-21.6,50.1*,-4.4,-3.9,21.8,25.0,x
NC(=O)c1cc2ccncc2c2ccccc12,-4.1,-7.3,89.8*,-42.5,11.8,-11.1,94.2*,51.5*
C/C(=N/OC(=O)c1c(-c2ccccc2Cl)noc1C)c1cnccn1,0.7,-8.5,14.3,-4.5,-5.0,-0.3,x,x
Cc1ccc(Cc2c(C)c(C#N)c3[nH]c4ccccc4n3c2=O)cc1,32.0,40.6,65.4*,76.8*,26.3,12.8,54.8*,35.8
O=C(COc1ccc(Br)cc1CNCCc1ccccc1)NCc1ccccc1,30.9,4.8,55.7*,42.1,-9.4,51.0,29.6,x
SMILES,CSC inhib,NALP3 yeast inh,Mdm2 MdmX PPI,Beta cell apopt,Calb FLC,T cruzi repl,Mdm2-MdmX conf,Full FLuc ctr
CCO[C@@H]1OC(C(=O)NCc2ccccc2)=C[C@H](C(C)(C)C)[C@H]1CCCO,7.2,13.0,-16.6,-3.4,-1.0,-19.9,x,x
CCc1nc2c(c(=O)c3ccccc3n2C)c(=O)n1CCc1ccc(OC)cc1,-12.6,36.6,87.9*,-0.1,19.6,17.3,65.8*,122.6*
COc1cc(/C=C/C(=O)OCC(=O)NCc2ccco2)ccc1O,x,21.1,53.7*,-0.6,1.0,2.3,44.5*,82.6*
O=C(Cc1sc(-c2ccccc2)nc1-c1ccccc1)Nc1ccc(Cl)cc1,4.5,-1.9,58.8*,19.3,0.2,7.2,5.6,x
Cc1ccc(S(=O)(=O)N2CCCCC2)cc1NC(=O)Cn1ncc(Cl)c(Cl)c1=O,90.5*,-11.7,96.8*,-20.1,x,x,99.2*,54.5*
COc1cccc(C(=O)Nc2cc3c4c(c2)CC(=O)N4CCC3)c1,0.2,14.9,3.8,-4.2,2.7,-2.5,x,x
O=C(N/N=C/c1ccc(OCc2ccccc2)cc1)c1ccncc1,6.1,22.9,-37.1,1.2,-2.7,-9.2,x,x
Cc1cc(C(=O)CSc2nnc(-c3ccc(F)cc3)o2)c(C)n1CC1COc2ccccc2O1 (centres undefined),63.8,-3.6,61.8*,-1.8,3.2,20.4,22.8,x
O=C(NC(=S)NCCC1=CCCCC1)c1cncc(Br)c1,1.8,-15.3,11.3,0.8,-37.6,3.3,x,x
CCS(=O)(=O)NCc1csc(-c2ccccc2)n1,-5.9,13.1,3.1,-1.0,-1.7,5.1,x,x
O=C1/C(=C/c2ccc(F)cc2)SC(=S)N1CC(=O)N1CCCCC1c1cccnc1 (centres undefined),14.7,-0.1,73.7*,-35.7,-9.3,28.5,34.7,x
N#Cc1c(N)n(Cc2ccccc2)c(=O)c2cc([N+](=O)[O-])ccc12,13.1,9.9,54.3*,-6.2,-3.4,57.2*,11.1,x
CCOc1ccc(C(Nc2cccnc2)c2cc(Cl)c3cccnc3c2O)cc1 (centres undefined),2.9,21.4,64.5*,85.7*,109.5*,-1.0,64.5*,43.0*
C=CCc1cc(/C=C2/NC(=S)NC2=O)cc(OC)c1O,-0.6,11.0,55.3*,5.1,13.7,-4.7,20.1,x
CCO[C@H]1OC(C(=O)NCc2nc3ccccc3[nH]2)=C[C@@H](C2CC2)[C@@H]1CCCO,58.6,6.2,53.4*,6.4,-0.1,-19.8,72.5*,68.7*

# Screening data deposited in PubChem by several laboratories.
